# Test results: ChEMBL document CHEMBL1275303, “Synthesis and antimicrobial activity of 2-substituted [4-(1,3,4-oxadiazol-2-yl methyl)] phthalazin-1(2H)-one derivatives” (2010)
# Key:
# Nannizzia gypsea [1] = experiment: Antimicrobial activity against Microsporum gypseum at 100 ug/mL after 72 hrs by well plate method; assay type: functional; details: read-out: IZ
# How it was run: (§1)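 Antifungal well-plate assay on Sabouraud dextrose agar using a 72 h old broth culture of the fungal strain. Wells were filled with compound dissolved in DMSO (100 or 50), and the zone of inhibition around each well was measured. […] served as reference.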
# Salmonella typhi [2] = experiment: Antimicrobial activity against Salmonella typhi at 100 ug/mL after 24 hrs by well plate method; assay type: functional, Salmonella enterica subsp. enterica serovar Typhi; details: Salmonella enterica, read-out: IZ
# How it was run: (§2)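 Agar well diffusion in nutrient agar: about 1 cm³ of a 24 h broth culture placed in a sterile dish, molten agar at 45 °C poured over it and allowed to set. 6 mm holes cut with a sterile cork borer and filled with compound solution in DMSO. Incubated 24 h at 37 °C; inhibition zone diameter read in mm. Run in duplicate, standard deviation calculated.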
# Staphylococcus aureus [3] = experiment: Antimicrobial activity against Staphylococcus aureus at 50 ug/mL after 24 hrs by well plate method; assay type: functional; details: read-out: IZ
# How it was run: (§3)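 Agar well diffusion in nutrient agar. About 1 cm³ of a 24 h broth culture was placed in sterile dishes, and molten agar at 45 °C was poured over it and set. 6 mm wells were bored and filled with compound in DMSO (100 or 50). Plates were incubated 24 h at 37 °C, and the inhibition zone was read in mm. Duplicate runs, with standard deviation; amoxicillin as reference.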
# Escherichia coli [4] = experiment: Antimicrobial activity against Escherichia coli at 50 ug/mL after 24 hrs by well plate method; assay type: functional; details: read-out: IZ; how it was run: as §3
# Staphylococcus aureus [5] = experiment: Antimicrobial activity against Staphylococcus aureus at 100 ug/mL after 24 hrs by well plate method; assay type: functional; details: read-out: IZ; how it was run: as §3
# Aspergillus flavus [6] = experiment: Antimicrobial activity against Aspergillus flavus at 50 ug/mL after 72 hrs by well plate method; assay type: functional; details: read-out: IZ
# Aspergillus flavus [7] = experiment: Antimicrobial activity against Aspergillus flavus at 100 ug/mL after 72 hrs by well plate method; assay type: functional; details: read-out: IZ
# Escherichia coli [8] = experiment: Antimicrobial activity against Escherichia coli at 100 ug/mL after 24 hrs by well plate method; assay type: functional; details: read-out: IZ; how it was run: as §3
# Candida albicans [9] = experiment: Antimicrobial activity against Candida albicans at 50 ug/mL after 72 hrs by well plate method; assay type: functional; details: read-out: IZ; how it was run: as §1
# Bacillus subtilis [10] = experiment: Antimicrobial activity against Bacillus subtilis at 50 ug/mL after 24 hrs by well plate method; assay type: functional; details: read-out: IZ; how it was run: as §3
# Candida albicans [11] = experiment: Antimicrobial activity against Candida albicans at 100 ug/mL after 72 hrs by well plate method; assay type: functional; details: read-out: IZ; how it was run: as §1
# Nannizzia gypsea [12] = experiment: Antimicrobial activity against Microsporum gypseum at 50 ug/mL after 72 hrs by well plate method; assay type: functional; details: read-out: IZ; how it was run: as §1
# [13] = tested on: Chrysosporium keratinophilum; experiment: Antimicrobial activity against Chrysosporium keratinophilum at 100 ug/mL after 72 hrs by well plate method; assay type: functional; details: read-out: IZ; how it was run: as §1
# [14] = tested on: Chrysosporium keratinophilum; experiment: Antimicrobial activity against Chrysosporium keratinophilum at 50 ug/mL after 72 hrs by well plate method; assay type: functional; details: read-out: IZ; how it was run: as §1
# Bacillus subtilis [15] = experiment: Antimicrobial activity against Bacillus subtilis at 100 ug/mL after 24 hrs by well plate method; assay type: functional; details: read-out: IZ; how it was run: as §3
# Salmonella typhi [16] = experiment: Antimicrobial activity against Salmonella typhi at 50 ug/mL after 24 hrs by well plate method; assay type: functional, Salmonella enterica subsp. enterica serovar Typhi; details: Salmonella enterica, read-out: IZ; how it was run: as §2
compound,measurement,setting,value
O=c1c2ccccc2c(Cc2nnc(C3CC3)o2)nn1CCN1CCOCC1,zone of inhibition at 100 µg/mL,Nannizzia gypsea [1],6 mm
same,zone of inhibition at 100 µg/mL,Salmonella typhi [2],6.5 mm
same,zone of inhibition at 50 µg/mL,Staphylococcus aureus [3],0 mm
same,zone of inhibition at 50 µg/mL,Escherichia coli [4],1.5 mm
same,zone of inhibition at 100 µg/mL,Staphylococcus aureus [5],1.5 mm
same,zone of inhibition at 50 µg/mL,Aspergillus flavus [6],2.5 mm
same,zone of inhibition at 100 µg/mL,Aspergillus flavus [7],5 mm
same,zone of inhibition at 100 µg/mL,Escherichia coli [8],5 mm
same,zone of inhibition at 50 µg/mL,Candida albicans [9],2.5 mm
same,zone of inhibition at 50 µg/mL,Bacillus subtilis [10],3.5 mm
same,zone of inhibition at 100 µg/mL,Candida albicans [11],4.5 mm
same,zone of inhibition at 50 µg/mL,Nannizzia gypsea [12],3.5 mm
same,zone of inhibition at 100 µg/mL,[13],2.5 mm
same,zone of inhibition at 50 µg/mL,[14],0.5 mm
same,zone of inhibition at 100 µg/mL,Bacillus subtilis [15],5.5 mm
same,zone of inhibition at 50 µg/mL,Salmonella typhi [16],2.5 mm
O=c1c2ccccc2c(Cc2nnc(-c3ccc(F)cc3)o2)nn1CCN1CCOCC1,zone of inhibition at 100 µg/mL,Nannizzia gypsea [1],7.5 mm
same,zone of inhibition at 100 µg/mL,Salmonella typhi [2],5 mm
same,zone of inhibition at 50 µg/mL,Staphylococcus aureus [3],0 mm
same,zone of inhibition at 50 µg/mL,Escherichia coli [4],0 mm
same,zone of inhibition at 100 µg/mL,Staphylococcus aureus [5],1 mm
same,zone of inhibition at 50 µg/mL,Aspergillus flavus [6],2 mm
same,zone of inhibition at 100 µg/mL,Aspergillus flavus [7],4 mm
same,zone of inhibition at 100 µg/mL,Escherichia coli [8],2 mm
same,zone of inhibition at 50 µg/mL,Candida albicans [9],2.5 mm
same,zone of inhibition at 50 µg/mL,Bacillus subtilis [10],3 mm
same,zone of inhibition at 100 µg/mL,Candida albicans [11],5.5 mm
same,zone of inhibition at 50 µg/mL,Nannizzia gypsea [12],4 mm
same,zone of inhibition at 100 µg/mL,[13],5.5 mm
same,zone of inhibition at 50 µg/mL,[14],2.5 mm
same,zone of inhibition at 100 µg/mL,Bacillus subtilis [15],6 mm
same,zone of inhibition at 50 µg/mL,Salmonella typhi [16],3.5 mm
O=c1c2ccccc2c(Cc2nnc(-c3ccc(Cl)cc3)o2)nn1CCN1CCOCC1,zone of inhibition at 100 µg/mL,Nannizzia gypsea [1],3 mm
same,zone of inhibition at 100 µg/mL,Salmonella typhi [2],4.5 mm
same,zone of inhibition at 50 µg/mL,Staphylococcus aureus [3],5 mm
same,zone of inhibition at 50 µg/mL,Escherichia coli [4],3 mm
same,zone of inhibition at 100 µg/mL,Staphylococcus aureus [5],8 mm
same,zone of inhibition at 50 µg/mL,Aspergillus flavus [6],0 mm
same,zone of inhibition at 100 µg/mL,Aspergillus flavus [7],1 mm
same,zone of inhibition at 100 µg/mL,Escherichia coli [8],7 mm
same,zone of inhibition at 50 µg/mL,Candida albicans [9],1 mm
same,zone of inhibition at 50 µg/mL,Bacillus subtilis [10],2 mm
same,zone of inhibition at 100 µg/mL,Candida albicans [11],3.5 mm
same,zone of inhibition at 50 µg/mL,Nannizzia gypsea [12],1 mm
same,zone of inhibition at 100 µg/mL,[13],1.5 mm
same,zone of inhibition at 50 µg/mL,[14],0 mm
same,zone of inhibition at 100 µg/mL,Bacillus subtilis [15],4 mm
same,zone of inhibition at 50 µg/mL,Salmonella typhi [16],3 mm
Cc1ccccc1-c1nnc(Cc2nn(CCN3CCOCC3)c(=O)c3ccccc23)o1,zone of inhibition at 100 µg/mL,Nannizzia gypsea [1],2 mm
same,zone of inhibition at 100 µg/mL,Salmonella typhi [2],5 mm
same,zone of inhibition at 50 µg/mL,Staphylococcus aureus [3],1.5 mm
same,zone of inhibition at 50 µg/mL,Escherichia coli [4],2.5 mm
same,zone of inhibition at 100 µg/mL,Staphylococcus aureus [5],3.5 mm
same,zone of inhibition at 50 µg/mL,Aspergillus flavus [6],1.5 mm
same,zone of inhibition at 100 µg/mL,Aspergillus flavus [7],3 mm
same,zone of inhibition at 100 µg/mL,Escherichia coli [8],5.5 mm
same,zone of inhibition at 50 µg/mL,Candida albicans [9],0 mm
same,zone of inhibition at 50 µg/mL,Bacillus subtilis [10],2.5 mm
same,zone of inhibition at 100 µg/mL,Candida albicans [11],1.5 mm
same,zone of inhibition at 50 µg/mL,Nannizzia gypsea [12],1 mm
same,zone of inhibition at 100 µg/mL,[13],2.5 mm
same,zone of inhibition at 50 µg/mL,[14],0 mm
same,zone of inhibition at 100 µg/mL,Bacillus subtilis [15],4.5 mm
same,zone of inhibition at 50 µg/mL,Salmonella typhi [16],2.5 mm
O=c1c2ccccc2c(Cc2nnc(-c3ccsc3)o2)nn1CCN1CCOCC1,zone of inhibition at 100 µg/mL,Nannizzia gypsea [1],10.5 mm
same,zone of inhibition at 100 µg/mL,Salmonella typhi [2],7.5 mm
same,zone of inhibition at 50 µg/mL,Staphylococcus aureus [3],3.5 mm
same,zone of inhibition at 50 µg/mL,Escherichia coli [4],3.5 mm
same,zone of inhibition at 100 µg/mL,Staphylococcus aureus [5],5 mm
same,zone of inhibition at 50 µg/mL,Aspergillus flavus [6],6.5 mm
same,zone of inhibition at 100 µg/mL,Aspergillus flavus [7],9.5 mm
same,zone of inhibition at 100 µg/mL,Escherichia coli [8],8.5 mm
same,zone of inhibition at 50 µg/mL,Candida albicans [9],4.5 mm
same,zone of inhibition at 50 µg/mL,Bacillus subtilis [10],3 mm
same,zone of inhibition at 100 µg/mL,Candida albicans [11],7.5 mm
same,zone of inhibition at 50 µg/mL,Nannizzia gypsea [12],7.5 mm
same,zone of inhibition at 100 µg/mL,[13],6.5 mm
same,zone of inhibition at 50 µg/mL,[14],3.5 mm
same,zone of inhibition at 100 µg/mL,Bacillus subtilis [15],6 mm
same,zone of inhibition at 50 µg/mL,Salmonella typhi [16],4.5 mm
O=c1c2ccccc2c(Cc2nnc(-c3ccc(Cl)nc3)o2)nn1CCN1CCOCC1,zone of inhibition at 100 µg/mL,Nannizzia gypsea [1],9.5 mm
same,zone of inhibition at 100 µg/mL,Salmonella typhi [2],6.5 mm
same,zone of inhibition at 50 µg/mL,Staphylococcus aureus [3],3.5 mm
same,zone of inhibition at 50 µg/mL,Escherichia coli [4],1.5 mm
same,zone of inhibition at 100 µg/mL,Staphylococcus aureus [5],7 mm
same,zone of inhibition at 50 µg/mL,Aspergillus flavus [6],4.5 mm
same,zone of inhibition at 100 µg/mL,Aspergillus flavus [7],8 mm
same,zone of inhibition at 100 µg/mL,Escherichia coli [8],5.5 mm
same,zone of inhibition at 50 µg/mL,Candida albicans [9],6.5 mm
same,zone of inhibition at 50 µg/mL,Bacillus subtilis [10],4.5 mm
same,zone of inhibition at 100 µg/mL,Candida albicans [11],10.5 mm
same,zone of inhibition at 50 µg/mL,Nannizzia gypsea [12],4 mm
same,zone of inhibition at 100 µg/mL,[13],4.5 mm
same,zone of inhibition at 50 µg/mL,[14],1.5 mm
same,zone of inhibition at 100 µg/mL,Bacillus subtilis [15],9 mm
same,zone of inhibition at 50 µg/mL,Salmonella typhi [16],3.5 mm
